In ChEMBL document CHEMBL3297648, “Diterpenoids from the Chinese liverwort Heteroscyphus tener and their antiproliferative effects” (J Nat Prod, 2014):
Activity calls are given as the source filed them. No cut-off for these calls is given here.

Tests used:
[1] = tested on: PC-3; assay: Induction of ROS generation in human PC3 cells at 20 uM after 30 mins to 4 hrs by DCFH-DA staining based flow cytometry; type: functional, cell-based
Method in brief: (§1)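 Cells in RPMI 1640 with 10% FBS, 5% CO2, 37 °C, treated at 50−70% confluence (DMSO vehicle). After exposure, cells were loaded with 10 μM DCFH-DA for 30 min at 37 °C, washed, resuspended in PBS, and read at once by flow cytometry. For NAC runs, cells got 5 mM NAC 1 h before compound. ROS reported as ratio relative to untreated control.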

[2] = tested on: PC-3; assay: Induction of ROS generation in human PC3 cells at 20 uM pretreated for 1 hr with 5 mM antioxidant NAC measured after 24 hrs by DCFH-DA staining based flow cytometry; type: functional, cell-based; method in brief: as §1
[3] = tested on: DU-145; assay: Induction of apoptosis in human DU145 cells assessed as late apoptotic cells at 20 uM after 4 hrs by Annexin V-FITC/propidium iodide staining based flow cytometry (reference value: 1.53%); type: functional
Method in brief: (§2)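 Cells seeded in 6-well plates for 24 h, then given 20 μM for the stated times. Cells were trypsinized, PBS-washed, stained with annexin V-FITC/PI, and analysed immediately by flow cytometry. Means ± SD of three independent experiments; Student's t test against untreated control.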

[4] = Cell cycle arrest in human PC3 cells assessed as accumulation at G0/G1 phase at 20 uM after 24 hrs by propidium iodide staining based flow cytometry (reference value: 66.57%); type: functional; settings: PC-3
[5] = tested on: PC-3; assay: Induction of apoptosis in human PC3 cells assessed as late apoptotic cells at 20 uM after 4 hrs by Annexin V-FITC/propidium iodide staining based flow cytometry (reference value: 7.92%); type: functional; method in brief: as §2
[6] = tested on: DU-145; assay: Cell cycle arrest in human DU145 cells assessed as accumulation at G2/M phase at 20 uM after 24 hrs by propidium iodide staining based flow cytometry (reference value: 10.44%); type: functional
[7] = Decrease in BRCA1 protein expression in human PC3 cells at 20 uM after 2 to 48 hrs by western blot analysis; type: functional, cell-based; settings: PC-3
Method in brief: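 Cells treated at 20 μM for various times, lysed in RIPA buffer with protease/phosphatase inhibitors, protein quantified by BCA. Equal protein run on 12% SDS-PAGE, transferred to nitrocellulose, blocked 1 h in 5% milk/TBST, primary antibodies overnight at 4 °C, secondary 1:2000 for 45 min, ECL detection on film. GAPDH used as loading control.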

[8] = tested on: PC-3; assay: Induction of apoptosis in human PC3 cells assessed as necrotic cells at 20 uM after 8 hrs by Annexin V-FITC/propidium iodide staining based flow cytometry (reference value: 0.98%); type: functional; method in brief: as §2
[9] = tested on: PC-3; assay: Induction of apoptosis in human PC3 cells assessed as early apoptotic cells at 20 uM after 12 hrs by Annexin V-FITC/propidium iodide staining based flow cytometry (reference value: 0.79%); type: functional; method in brief: as §2
[10] = tested on: DU-145; assay: Cell cycle arrest in human DU145 cells assessed as accumulation at subG1 phase at 20 uM after 24 hrs by propidium iodide staining based flow cytometry (reference value: 0.28%); type: functional
[11] = tested on: PC-3; assay: Induction of apoptosis in human PC3 cells assessed as cleaved caspase-3 level at 20 uM after 12 hrs by western blot analysis; type: functional, cell-based
Method in brief: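 Cells exposed to 20 μM for the stated times. Lysis in RIPA plus protease inhibitors, BCA protein assay, equal protein on 12% SDS-PAGE, transfer to nitrocellulose. Blocking in 5% milk/TBST 1 h; primary antibodies overnight at 4 °C; secondary 1:2000 for 45 min; ECL detection. GAPDH served as loading control.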

[12] = Cell cycle arrest in human PC3 cells assessed as accumulation at S phase at 20 uM after 24 hrs by propidium iodide staining based flow cytometry (reference value: 22.07%); type: functional; settings: PC-3
[13] = tested on: DU-145; assay: Induction of apoptosis in human DU145 cells assessed as late apoptotic cells at 20 uM after 12 hrs by Annexin V-FITC/propidium iodide staining based flow cytometry (reference value: 1.53%); type: functional; method in brief: as §2
[14] = tested on: NCI-H446; assay: Antiproliferative activity against human NCI-H446 cells assessed as inhibition of cell viability after 24 hrs by MTT assay; type: functional, cell-based; settings: NCI-H446, 24 h
Method in brief: (§3)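 Cells grown to 50–70% confluence (RWPE1 in K-SFM with pituitary extract and EGF; the other lines in RPMI 1640 with 10% FBS), 5% CO2, 37 °C. Treated for 24 h with DMSO vehicle, compounds, or cisplatin as positive control. MTT (5 mg/mL) added for 4 h, formazan dissolved in DMSO, absorbance read at 570 nm. Viability taken relative to untreated cells after blank subtraction, IC50 fitted from % viability, at least three experiments.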

[15] = tested on: DU-145; assay: Induction of apoptosis in human DU145 cells assessed as early apoptotic cells at 20 uM after 12 hrs by Annexin V-FITC/propidium iodide staining based flow cytometry (reference value: 1.60%); type: functional; method in brief: as §2
[16] = tested on: PC-3; assay: Induction of apoptosis in human PC3 cells assessed as necrotic cells at 20 uM after 12 hrs by Annexin V-FITC/propidium iodide staining based flow cytometry (reference value: 0.98%); type: functional; method in brief: as §2
[17] = tested on: DU-145; assay: Induction of apoptosis in human DU145 cells assessed as necrotic cells at 20 uM after 8 hrs by Annexin V-FITC/propidium iodide staining based flow cytometry (reference value: 0.21%); type: functional; method in brief: as §2
[18] = tested on: PC-3; assay: Antiproliferative activity against human PC3 cells assessed as inhibition of cell viability at 20 uM pretreated for 1 hr with 5 mM antioxidant NAC measured after 24 hrs by MTT assay; type: functional, cell-based
[19] = tested on: NCI-H292; assay: Antiproliferative activity against human NCI-H292 cells assessed as inhibition of cell viability after 24 hrs by MTT assay; type: functional, cell-based; settings: NCI-H292, 24 h; method in brief: as §3
[20] = tested on: DU-145; assay: Induction of ROS generation in human DU145 cells at 20 uM pretreated for 1 hr with 5 mM antioxidant NAC measured after 24 hrs by DCFH-DA staining based flow cytometry; type: functional, cell-based; method in brief: as §1
[21] = tested on: DU-145; assay: Induction of apoptosis in human DU145 cells assessed as necrotic cells at 20 uM after 24 hrs by Annexin V-FITC/propidium iodide staining based flow cytometry (reference value: 0.21%); type: functional; method in brief: as §2
[22] = Decrease in Cdk4 protein expression in human PC3 cells after 2 to 48 hrs by western blot analysis; type: functional, cell-based; settings: PC-3
Method in brief: (§4)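 Western blot of cyclin D1, cyclin E, Cdk4 and p21 in PC3 and DU145 lysates. Lysis in RIPA buffer plus protease inhibitors, BCA quantification, 12% SDS-PAGE, nitrocellulose transfer, milk block, primaries overnight at 4 °C, secondary 1:2000 for 45 min, ECL read-out. GAPDH served as loading control.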

[23] = tested on: PC-3; assay: Induction of apoptosis in human PC3 cells assessed as necrotic cells at 20 uM after 24 hrs by Annexin V-FITC/propidium iodide staining based flow cytometry (reference value: 0.98%); type: functional; method in brief: as §2
[24] = tested on: DU-145; assay: Induction of apoptosis in human DU145 cells at 20 uM by Annexin V-FITC/propidium iodide staining based flow cytometry; type: functional, cell-based; settings: TDE = time-dependent effect; method in brief: as §2
[25] = Antiproliferative activity against HBE cells assessed as inhibition of cell viability after 24 hrs by MTT assay; type: cell-based; settings: Homo sapiens; method in brief: as §3
[26] = tested on: PC-3; assay: Increase in p21CIP1 protein expression in human PC3 cells after 2 to 48 hrs by western blot analysis; type: functional, cell-based; method in brief: as §4

Structure (SMILES): C=C[C@@](C)(O)CC[C@@H]1C(C)=CC[C@@H]2C(C)(C)CCC[C@@]12C
- Activity [1]: Active
- Activity [2]: inactive
- Activity [3]: 9.26%
- Activity [4]: 82.5%
- Activity [5]: 12.94%
- Activity [6]: 12.9%
- inhibition [7]: inactive
- Activity [8]: 2.95%
- Activity [9]: 3.51%
- Activity [10]: 2.82%
- Activity [11]: Active
- Activity [12]: 4.24%
- Activity [13]: 11.32%
- IC50 [14]: 39.5 µM
- Activity [15]: 6.55%
- Activity [16]: 4.68%
- Activity [17]: 2.44%
- inhibition [18]: inactive
- IC50 [19]: 17.1 µM
- Activity [20]: inactive
- Activity [21]: 4.55%
- inhibition [22]: Active
- Activity [23]: 10.21%
- Activity [24]: tde
- IC50 [25]: 53.9 µM
- Activity [26]: Active
